Compound activity deposited in PubChem by several laboratories.
ATG4B inhibitor: inhibitors of human ATG4B cysteine protease; inhibition, % at 8.33 µM; ATG4B cleavage of LC3-PLA2, NBD-HPC fluorescence, 1 h; 340,000 compounds, 0.51% hits; Q9Y4P1; in the data active = inhibition above about 40%
CSN inh: inhibitors of human CSN-mediated cullin deneddylation; Q92905; Purified CSN, SCF-Nedd8-OG deneddylation, fluorescence polarization; inhibition, % at 12.5 µM; 360,000 compounds, 0.38% hits; AID 651999;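 active = pattern-corrected inhibition above about 35%, with an unprinted fluorescence ratio check between 0.5 and 1.5, limit read from the data, passing the limit was not always enough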;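 also: 0% = enzyme with substrate and 100% = substrate without enzyme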
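Assay system: purified human Csn5 enzyme expressed in HEK293T cells; measure: % inhibition; also added: SCFSkp2-Nedd8OG substrate at 10 nM final; technique: fluorescence polarization; times: reaction 90 min, room temperature; medium: Tris buffer pH 7.5, NaCl, DTT, Tween-20, trehalose, ovalbumin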
MBD2 inh: MBD2-methylated oligo binding inhibition. AID 686964. inhibition, % at 4.4 µM. TR-FRET, MBD2 binding to methylated oligonucleotide. 370,000 compounds, 0.31% hits. Q9UBB5; in the data active = inhibition above about 13%
LEDGF integ inh: blocks HIV-1 LEDGF/p75-dependent DNA integration. inhibition, % at 3.7 µM. TR-FRET IN-LEDGF/p75 DNA integration, Eu/Cy5. 370,000 compounds, 0.64% hits;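 active = inhibition above the screen-wide mean plus 3 SD, cut at about 13% in these data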;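 also: signal is the Cy5 over europium emission ratio at 671 and 618 nm; 0% = plate median of compound wells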
UHRF1 MBD2 ctr: human UHRF1 methylated DNA binding inhibitors | UHRF1 binding to methylated oligo, TR-FRET | inhibition, % at 4.4 µM | 370,000 compounds, 0.75% hits | AID 687016; in the data active = inhibition above about 21%;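 also: UHRF1 SRA domain binding a hemimethylated CpG hairpin DNA probe; 0% = median of test compound wells and 100% = reference inhibitor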
Target sequence (Q96T88 whole entry, looked up, the tested form may be a part): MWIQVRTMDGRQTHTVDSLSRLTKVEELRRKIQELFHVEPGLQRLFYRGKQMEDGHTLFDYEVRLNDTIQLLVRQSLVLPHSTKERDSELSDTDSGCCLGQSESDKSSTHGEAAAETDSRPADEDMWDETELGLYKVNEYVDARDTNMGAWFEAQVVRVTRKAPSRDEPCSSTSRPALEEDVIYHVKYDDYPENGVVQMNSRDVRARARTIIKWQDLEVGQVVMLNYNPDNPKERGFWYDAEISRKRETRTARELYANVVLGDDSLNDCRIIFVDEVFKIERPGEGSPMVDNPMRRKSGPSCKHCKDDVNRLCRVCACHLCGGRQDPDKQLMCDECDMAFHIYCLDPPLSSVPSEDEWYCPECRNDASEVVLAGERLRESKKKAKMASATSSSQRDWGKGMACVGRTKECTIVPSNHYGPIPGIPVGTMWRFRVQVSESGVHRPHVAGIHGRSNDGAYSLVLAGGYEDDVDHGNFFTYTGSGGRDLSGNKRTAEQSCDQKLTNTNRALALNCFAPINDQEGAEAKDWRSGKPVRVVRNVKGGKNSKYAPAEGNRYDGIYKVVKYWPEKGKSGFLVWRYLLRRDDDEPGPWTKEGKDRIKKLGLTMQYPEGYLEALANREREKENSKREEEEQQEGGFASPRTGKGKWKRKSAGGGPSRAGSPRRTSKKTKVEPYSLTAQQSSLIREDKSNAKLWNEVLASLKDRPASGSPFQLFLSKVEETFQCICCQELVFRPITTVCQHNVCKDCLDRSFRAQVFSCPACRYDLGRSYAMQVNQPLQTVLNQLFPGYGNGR
rCAG RNA binder: molecules binding r(CAG) RNA repeats. r(CAG) RNA repeat, TO-PRO-1 dye displacement fluorescence. inhibition, % at 3 µM. 370,000 compounds, 1.3% hits. AID 651821;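 active = inhibition above the plate cutoff, the mean of all test compounds on that plate plus 3 SD, cut at about 35% in these data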;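 also: 0% = DMSO alone and 100% = 100 µM mitoxantrone as full dye displacement; higher means more dye released from RNA so lower well fluorescence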
ATG4B confirm: confirmation of human ATG4B inhibitors; shares compounds with ATG4B inhibitor; inhibition, % at 8.33 µM; 320 compounds, 92% hits; ATG4B protease fluorescent substrate cleavage assay; in the data active = inhibition above about 39%
PLA2 ctr: PLA2 (human) inhibition in ATG4B counter-screen. shares compounds with ATG4B inhibitor. purified PLA2, NBD-C6-HPC fluorescence, 45 min. inhibition, % at 8.33 µM. 1,600 compounds, 66% hits; in the data active = inhibition above about 50%
rCAG bind conf: r(CAG) RNA repeat binding, confirmation. shares compounds with rCAG RNA binder. TO-PRO-1 dye displacement fluorescence. inhibition, % at 3 µM. 4,300 compounds, 70% hits;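 active = inhibition above a per-plate cutoff, the mean inhibition of sample wells plus 3 SD, cut at about 35% in these data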;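 also: loss of TO-PRO-1 fluorescence as compound displaces dye from 1x1 AA loop RNA; 0% = DMSO only wells and 100% = 100 µM mitoxantrone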
DNA CAG counter: DNA CAG dye complex inhibition counter-screen | inhibition, % at 3 µM | d(CAG) DNA oligo TO-PRO-1 dye displacement, fluorescence | shares compounds with rCAG RNA binder | 4,300 compounds, 94% hits | AID 652068;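 active = inhibition above its plate's cutoff, the mean test-well inhibition plus 3 SD, cut at about 4.8% in these data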;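 also: 0% = DNA dye mix with DMSO and 100% = 100 µM mitoxantrone; hits displace the dye from DNA and so lower well fluorescence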
dCAG dye DR: DNA CAG dye complex inhibition, dose response counter-screen; shares compounds with rCAG RNA binder; DNA CAG/GTC duplex TO-PRO-1 dye displacement fluorescence; IC50, µM; 250 compounds, 20% hits; AID 686960; in the data active = IC50 below about 10 µM
An asterisk follows results filed as active; i = inactive; x = not tested or not shown. Hits are enriched below; roughly 3.1% of the tested compounds scored in any of these assays.

SMILES	ATG4B inhibitor	CSN inh	MBD2 inh	LEDGF integ inh	UHRF1 MBD2 ctr	rCAG RNA binder	PLA2 ctr	rCAG bind conf	DNA CAG counter	others
COc1cc(CCc2ccccc2)c(C(=O)O)c(O)c1C/C=C(/C)CCC=C(C)C	85.3*	13.5	3.7	-0.7	-3.7	93.5*	90.3*	82.0*	46.7*
O=C(c1ccncc1F)N1CCC(n2nnc3ncccc32)CC1	x	x	0.0	4.9	-1.0	0.6	x	x	x
Oc1nc(Nc2ccc(Cl)cc2Cl)sc1/C=C1\C=Nc2ccccc21	78.3*	8.9	-2.9	0.6	1.7	17.0	23.4	x	x	ATG4B confirm=22.2
COc1ccc(C(=O)CSc2nnc(-c3cccc(Cl)c3)n2Cc2ccco2)cc1	x	x	-2.9	0.0	-0.8	4.8	x	x	x
CCc1ccc(-n2cccc2/C=C2/C(=N)N3C(=NC2=O)SN=C3S(C)(=O)=O)cc1	45.2*	23.0	2.7	0.5	-0.5	93.6*	32.7	90.7*	72.4*	ATG4B confirm=67.7*
CC(C)c1ccc(/C=C/C(=O)N2CCc3ccccc3C2)cc1	58.6*	-2.3	1.1	-2.2	1.1	-4.5	62.9*	x	x
Cc1nn(Cc2c(F)c(F)c(F)c(F)c2F)c(C)c1NC(=O)c1ccc(COc2ccc(Cl)cc2Cl)o1	88.0*	-11.8	2.4	1.2	-4.2	-0.3	84.6*	x	x
COc1cc(CCc2ccccc2)c(C(=O)O)c(O)c1CC=C(C)C	75.3*	-2.6	0.6	-1.0	3.9	79.3*	86.5*	77.0*	40.9*
Cc1ccc(S(=O)(=O)Nc2ccccc2C(=O)Nc2nc(-c3ccc(F)cc3)cs2)cc1	47.5*	-0.4	-3.8	0.1	-1.4	89.1*	59.6*	92.7*	80.9*
CCc1nc(N2CCCC(C)C2)c2oc3ccccc3c2n1 (stereo unspecified)	42.9*	-2.8	2.4	-4.4	0.0	1.7	52.4*	x	x
S=C(NCc1ccccc1)NC1CCSc2ccccc21 (stereo unspecified)	63.9*	1.0	7.5	7.5	23.8*	52.8*	69.2*	4.5	2.0
O=C(OC12CCCN(C1)/C(=C/c1ccc(Cl)cc1)C2)c1ccc(Cl)cc1 (stereo unspecified)	x	x	0.7	0.5	1.2	5.9	x	x	x
COc1ccc(OC)c(CN2C(=O)CN(S(C)(=O)=O)CC2(C)c2nnnn2C2CCCC2)c1 (stereo unspecified)	x	x	1.5	-0.9	0.9	5.3	x	x	x
O=C(N[C@H](Cc1ccc(Cl)cc1)C(=O)O)OCC1c2ccccc2-c2ccccc21	78.5*	0.5	2.3	0.7	13.0	40.0*	86.3*	66.4*	23.6*
CCOC(=O)CSc1nc2ccccc2c(=O)n1CC1CCCC1	70.6*	8.2	-2.7	6.9	1.6	-3.2	70.7*	x	x
O=C(COC(=O)c1ccccc1Cl)Nc1cccnc1Cl	-7.3	-2.7	-1.8	-1.1	-0.9	1.2	x	x	x
CC(=C\c1ccccc1)/C=C1/SC(=S)N(CCCC(=O)O)C1=O	51.9*	32.4	-0.5	4.6	-0.1	37.2*	9.1	48.8*	14.5*	ATG4B confirm=78.0*
FC(F)(F)c1cc(CNC2CCC23CCCCC3)ccc1Cl (stereo unspecified)	x	x	-7.2	2.8	-1.3	x	x	x	x
COc1ccc(-c2csc(NC(=O)c3ccccc3NS(=O)(=O)c3ccc(F)c(F)c3)n2)cc1	69.3*	-3.2	-3.0	-2.8	0.1	88.5*	80.5*	90.0*	74.8*
Cc1ccc(-c2csc3nc(SCC(=O)Nc4ccc(Cl)c(C(=O)O)c4)[nH]c(=O)c23)cc1	78.3*	5.4	-0.2	-1.9	7.1	80.6*	78.2*	55.1*	20.2*
CC(COc1ccc(C#N)c(F)c1)CN1CCC(C(O)(c2ccccc2)c2ccccc2)CC1 (stereo unspecified)	x	x	3.4	-1.5	-1.2	3.6	x	x	x
CCOC(=O)c1cccc(-c2cc(C(=O)OC)c3n(c2=O)CCC3)c1	x	x	-2.7	0.8	4.1	-0.7	x	x	x
Cc1ccccc1CSc1ccc(-c2ccc3c(c2)OCO3)nn1	44.6*	1.2	-6.2	-1.3	0.3	2.5	27.3	x	x
O=C(c1ccc(-n2c(SCc3cccc(F)c3)nc3ccccc3c2=O)cc1)N1CCOCC1	47.9*	-1.3	5.6	0.9	3.9	3.4	43.6	x	x	ATG4B confirm=59.4*
CC1CCN(c2ccc(/C=N/n3nnnc3N)cc2[N+](=O)[O-])CC1	-9.8	-0.3	-4.8	3.2	-3.0	1.0	x	x	x
SMILES	ATG4B inhibitor	CSN inh	MBD2 inh	LEDGF integ inh	UHRF1 MBD2 ctr	rCAG RNA binder	PLA2 ctr	rCAG bind conf	DNA CAG counter	others
Cc1ccccc1-c1nnc(SCc2ccccc2F)o1	54.2*	-5.8	7.8	2.9	4.2	-1.7	63.7*	x	x
CCOC(=O)c1ccc(/C=C2/C=C(c3ccccc3)N(c3ccc(Cl)c(C(=O)O)c3)C2=O)cc1	55.9*	29.5	0.7	6.1	3.0	60.6*	41.4	70.2*	31.9*	ATG4B confirm=76.6*
C=CCN(Cc1ccc2c(c1)OCO2)C(C#CC1CC1)C(C)C (stereo unspecified)	x	x	0.7	-0.6	-0.3	3.1	x	x	x
CCC(=O)N1CCc2cc(Br)c(S(=O)(=O)NCCCN(CC)Cc3ccccc3)cc21	x	x	2.4	0.4	-1.0	4.6	x	x	x
CCC(C(=O)O)N1C(=O)/C(=C/C(C)=C/c2ccccc2)SC1=S (stereo unspecified)	79.9*	7.3	0.8	3.0	14.2	60.7*	82.8*	76.5*	31.4*	dCAG dye DR=i
O=C(CSc1nc2ccccc2c(=O)n1Cc1ccccc1)Nc1ccc(Br)cc1C(=O)O	44.8*	0.5	-1.0	-0.1	-2.8	66.2*	38.8	83.5*	55.7*	ATG4B confirm=60.5*
Cc1ccc(S(=O)(=O)/N=C2\C(=O)c3ccccc3C([O-])=C2n2cc[n+](CCC(C)C)c2)cc1	-3.6	3.9	x	x	x	x	x	x	x
COCC#Cc1ccc(CC[C@H]2O[C@H]3CC[C@H](CO)O[C@H]3C[C@H]2n2cc(C(C)(C)O)nn2)cc1	x	x	-4.1	-1.5	1.9	-1.1	x	x	x
